Hits are enriched below; roughly 3.5% of the tested compounds scored in any of these assays.
Yeast lifespan up = extends the lifespan of yeast. S. cerevisiae growth with nicotinamide, OD615; deaD strain in restrictive glucose medium. inhibition of the nicotinamide effect, % at 10 µM. actives 0.68% (n = 130,000). AID 775;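 active = inhibition above a set limit, placed 3 SD over the median of all compounds, cut at about 26% in these data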
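Test system: DeaD-strain S. cerevisiae / Buffer or medium: restrictive glucose medium / Also added: nicotinamide 1.5 mM / Doses: one concentration, 10 µM, DMSO 0.25% / Schedule: 48 h at 30 °C / Signal: OD615 measurement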
MT stabilizer = microtubule stabilization, imaging screen; HeLa tubulin immunostaining HCS, 24 h; share of cells brighter than vehicle mean+2SD; % tubulin-high responders, % at 10 µM; actives 0.83% (n = 200,000);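 active = plate Z-score above 3 for both tubulin-high and condensed-nucleus cell shares, with cell loss under 80%, at 10 µM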;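 note: anti alpha tubulin signal scored within the nucleus-defined area of each cell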
b-catenin transl = modulators of beta-catenin nuclear translocation; HeLa beta-catenin nuclear translocation, immunofluorescence imaging; nuclear translocation activity, % at 5 µM; actives 0.3% (n = 190,000);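 active = nuclear translocation activity above 50% at 5 µM, with a well cell count of 50 or more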;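 note: per-cell ratio of nuclear to cytoplasmic median beta-catenin stain intensity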
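Technique: fluorescence imaging of beta-catenin antibody stain plus DAPI / Material: human HeLa cell line / Incubation: compound treatment 24 h, 37°C, 5% CO2 / Read-out basis: % activation of per-cell nuclear versus cytoplasmic median beta-catenin signal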
Efa HMGR inh = E. faecalis class II HMG-CoA reductase inhibition | purified E. faecalis HMGR, NADPH absorbance 340 nm kinetic | inhibition, % at 10 µM | actives 0.41% (n = 190,000);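 active = inhibition above a set limit, the median over all tested compounds plus 3 SD, cut at about 9.5% in these data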;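 note: enzyme runs in reverse so mevalonate oxidation gives rising NADPH absorbance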
Yeast growth inh = reduces growth of yeast BB579 in restrictive medium; S. cerevisiae BB579 growth, OD615, 48 h; inhibition, % at 10 µM; actives 0.51% (n = 140,000); AID 804;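 active = inhibition above a set limit, 3 SD over the mean compound inhibition, cut at about 44% in these data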
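Test system: DeaD yeast strain BB579 / Buffer or medium: restrictive glucose-based CSMM-D medium / Doses: single 10 µM dose / Schedule: 4 h cell preincubation, 48 h compound exposure, 30 °C humidified / Technique: culture absorbance at 615 nm / Controls: amphotericin B positive control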
RAM inhibit = yeast RAM network inhibition. S. cerevisiae dse1pr::URA3 reporter, 5-FOA growth OD615, 2 d; analog-sensitive cbk1-as2 kinase mutant strain. inhibition, % at 50 µM. actives 1.8% (n = 190,000);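 active = inhibition above a set limit, 3 SD over mean compound inhibition, cut at about 8.4% in these data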;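 note: inhibition rescues growth on 5-FOA so higher OD means more RAM inhibition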
Of the large screens only hits and unclear results are named; the others gave an inactive call.

O=C1c2ccccc2C(=O)N1Cc1nc2ccccc2c(=O)n1-c1ccc(Br)cn1	Yeast lifespan up 77
COc1ccc(NP(=O)(Oc2ccc(Cl)cc2)Oc2ccc(Cl)cc2)cc1OC	RAM inhibit 9.5
O=C(CNC1CCCC1)Nc1ccc(N2CCCCCC2)cc1	none (no result: Yeast lifespan up, Yeast growth inh)
CN1CSC(=S)N(C)C1	Yeast growth inh 86
CCOC(=O)C1CCN(/C=C2/C(=O)NC(=O)N(Cc3ccco3)C2=O)CC1	MT stabilizer 41
CCOc1ccccc1OCC(=O)Nc1ccc(Cl)cc1C(=O)c1ccccc1	RAM inhibit 9.6
O=C1/C(=C/c2cc([N+](=O)[O-])ccc2Cl)N2CCC1CC2	none (no result: b-catenin transl)
O=C(c1ccco1)c1cn(Cc2ccc(Cl)cc2)c2ccccc12	MT stabilizer 5.6, RAM inhibit 11 (no result: b-catenin transl)
CCOc1cc(C2C(C#N)=C(N)Oc3c2c(=O)oc2ccccc32)ccc1OC(=O)c1cccs1 (centres undefined)	RAM inhibit 8.9
CCC(C)(C)n1nnnc1C(c1cccs1)N1CC=C(c2ccc(F)cc2)CC1 (centres undefined)	none
CN(C)C(=O)Oc1ccc(OC(=O)c2ccccc2)cc1	none
O=C1C(=O)c2ccccc2-c2ccccc21	Yeast growth inh 100
CCN(CC)P(=O)(c1nccn1C)N(CC)CC	none (no result: Yeast lifespan up, Yeast growth inh)
C#CCOc1cc(C2C3=C(COC3=O)Nc3cc4c(cc32)OCO4)ccc1OC (centres undefined)	MT stabilizer 13, b-catenin transl 80 (no result: Yeast lifespan up, Yeast growth inh)
COc1ccc(CCNC(C)CCc2ccc(OC)cc2)cc1 (centres undefined)	none (no result: b-catenin transl)
COC(=O)C(O)(c1ccc(N(C)C)cc1)C(F)(F)F (centres undefined)	none (no result: Yeast lifespan up, Yeast growth inh)
O=C(NC(=C(Cl)Cl)P(=O)(c1ccccc1)c1ccccc1)c1ccccc1	none
CC(C)OP(=O)(Oc1ccc(C(O)C(Cl)(Cl)Cl)cc1)OC(C)C (centres undefined)	none (no result: Yeast lifespan up, MT stabilizer, Efa HMGR inh, Yeast growth inh, RAM inhibit)
Cc1ccnc(NS(=O)(=O)c2ccc(N=Cc3c(O)n(C)c(=O)n(C)c3=O)cc2)n1	none (no result: Yeast lifespan up, Yeast growth inh)
Fc1ccc(C2=CCN(C(c3cccs3)c3nnnn3CCc3ccccc3)CC2)cc1 (centres undefined)	RAM inhibit 10
NS(=O)(=O)c1ccc(N=Cc2c(O)n(C3CCCCC3)c(=O)n(C3CCCCC3)c2=O)cc1	Yeast lifespan up 33
O=c1[nH]c(=O)n(-c2ccccc2F)c(O)c1C=NCCC1=CCCCC1	none (no result: Yeast lifespan up, Yeast growth inh)
CN1CCN(/N=C/c2c(O)n(Cc3ccc(F)cc3)c(=O)[nH]c2=O)CC1	none (no result: Yeast lifespan up, MT stabilizer, Efa HMGR inh, Yeast growth inh, RAM inhibit)
Cc1onc(-c2c(Cl)cccc2Cl)c1C(=O)Nc1ccc2c(C(F)(F)F)cc(=O)oc2c1	none (no result: Yeast lifespan up, MT stabilizer, Efa HMGR inh, Yeast growth inh, RAM inhibit)
COc1cccc(C2CC3C(=O)C=CC2N3Cc2ccccc2)c1 (centres undefined)	Yeast lifespan up 59
N#Cc1ccccc1Cn1cc(C(=O)c2ccccc2F)c2ccccc21	none
COc1ccc(NP(=O)(Oc2cccc(C)c2)Oc2cccc(C)c2)cc1OC	none (no result: Yeast lifespan up, MT stabilizer, Efa HMGR inh, Yeast growth inh, RAM inhibit)
COc1ccc(C2SCC(=O)Nc3c2c(=O)[nH]n3C2CCCCCC2)cc1OC (centres undefined)	Yeast lifespan up 29 (no result: b-catenin transl)
CN(C)c1ccc(C(=O)c2ccc(N(C)C)cc2)cc1	MT stabilizer 46 (no result: b-catenin transl)
O=P(NC(c1ccccc1)c1ccccc1)(Oc1ccccc1)Oc1ccccc1	RAM inhibit 9.3
CCCCn1c(=O)c(C(=O)NCc2ccncc2)c(O)c2ccccc21	Yeast growth inh 46
CC1(c2ccc(Cl)cc2Cl)OCC(Cn2cncn2)O1 (centres undefined)	none (no result: Yeast lifespan up, Yeast growth inh)
COc1ccc(/C=N\N=C(N)N)cc1	none (no result: Yeast lifespan up, Yeast growth inh)
O=C(Cn1cc(C(=O)c2ccccc2)c2ccccc21)NCc1ccco1	MT stabilizer 31
COCCCn1c(-c2ccc(OC)cc2)cc(C(=O)NC2CCCCCCC2)c1C	RAM inhibit 11 (no result: b-catenin transl)
O=C(Nc1ccc(OC(=O)N2CCCCC2)cc1)N1CCOCC1	none (no result: Yeast lifespan up, Yeast growth inh)
C=C1C(=O)O[C@H]2[C@H]1[C@H](OC(=O)CC(=O)O[C@@H]1C[C@@H](C)[C@@H]3C=CC(=O)[C@@]3(C)[C@H]3OC(=O)C(=C)[C@H]13)C[C@@H](C)[C@H]1C=CC(=O)[C@]12C	none (no result: Yeast lifespan up, MT stabilizer, Efa HMGR inh, Yeast growth inh, RAM inhibit)
CN(C(=O)Oc1ccc(C(=O)c2ccc(Cl)cc2)cc1)c1ccccc1	RAM inhibit 8.4
CCN1C(=O)/C(=C\c2ccc([N+](=O)[O-])s2)C(=O)NC1=S	Efa HMGR inh 11 (no result: Yeast lifespan up, Yeast growth inh)
Cc1ccc(/C=C2\C(=O)NC(=O)N(CCc3ccc(F)cc3)C2=O)o1	Yeast lifespan up 39
COc1ccc(/C=C2/C(=O)NC(=O)N(Cc3ccco3)C2=O)cc1	none (no result: Yeast lifespan up, Yeast growth inh)
Cc1nc2c(=O)n(C)c(=O)nc-2n(C)n1	Efa HMGR inh 10 (no result: Yeast lifespan up)
CCN(CC)c1ccc(CNCCc2ccccc2F)cc1	MT stabilizer 21 (no result: Yeast lifespan up, Yeast growth inh)
CCC(=O)c1c(O)n(C2CCCCCC2)c(=O)[nH]c1=O	Yeast growth inh 89
COc1ccccc1OCCCn1cc(C(=O)c2ccco2)c2ccccc21	RAM inhibit 10
Cc1cccc(CN(C)C)c1OC(=O)N(C)C	Yeast lifespan up 29
O=C(c1ccccc1)c1cn(CC(=O)N2CCCc3ccccc32)c2ccccc12	none (no result: b-catenin transl)
NC(N)=N/N=C/c1ccc(N2CCOCC2)cc1	MT stabilizer 10 (no result: Yeast lifespan up, Yeast growth inh)
CSc1ccc(CN2CCN(C(=O)COc3cccc(C)c3)CC2)cc1	none (no result: Yeast lifespan up, Yeast growth inh)
O=C1/C(=C/c2cccc([N+](=O)[O-])c2)N2CCC1CC2	Yeast lifespan up 36
CCCn1cc(C(=O)O)cn1	Efa HMGR inh 14 (no result: Yeast lifespan up, Yeast growth inh)
Cc1nonc1OCCNCCNc1ccc([N+](=O)[O-])c2cccnc12	none
COc1ccc(C2SCC(=O)Nc3c2c(=O)[nH]n3C2CCCCCC2)cc1 (centres undefined)	none
CCCC1COC(Cn2cncn2)(c2ccc(Cl)cc2Cl)O1 (centres undefined)	Yeast growth inh 94
COc1ccc(OC)c(NP(=O)(Oc2ccc(Cl)cc2)Oc2ccc(Cl)cc2)c1	RAM inhibit 11
COc1ccc(NP(=O)(Oc2ccccc2OC)Oc2ccccc2OC)cc1	none
O=C(c1ccccc1)C(CN1CCCC1)c1ccccc1 (centres undefined)	Yeast lifespan up 56
COc1ccccc1C1C([N+](=O)[O-])=C(N)Oc2c1c(=O)oc1ccccc21 (centres undefined)	none (no result: Yeast lifespan up, MT stabilizer, Efa HMGR inh, Yeast growth inh, RAM inhibit)
O=c1c2ccccc2nc(CNCC2CCCO2)n1-c1ccc(F)cc1 (centres undefined)	none (no result: Yeast lifespan up, Yeast growth inh)
C=C1C(=O)O[C@@H]2C[C@@H](C)[C@@H]3C=CC(=O)[C@@]3(C)[C@@H](OC(=O)CC(=O)O[C@H]3[C@@H]4C(=C)C(=O)O[C@@H]4C[C@@H](C)[C@@H]4C=CC(=O)[C@]43C)[C@H]12	b-catenin transl 72 (no result: Yeast lifespan up, MT stabilizer, Efa HMGR inh, Yeast growth inh, RAM inhibit)
O=C(Oc1c(Cl)cc(Cl)c2ccccc12)N1CCCCC1	RAM inhibit 10 (no result: b-catenin transl)
O=C1C(=O)c2cccc3cccc1c23	none (no result: b-catenin transl)

High-throughput results: PubChem, several laboratories
